Published values of several laboratories.
Compare with care: the assays were run in different laboratories.
Target: Serine/threonine-protein kinase ULK3 (ULK3, Homo sapiens, UniProt Q6PHR2)
One construct used (Q6PHR2 1-472): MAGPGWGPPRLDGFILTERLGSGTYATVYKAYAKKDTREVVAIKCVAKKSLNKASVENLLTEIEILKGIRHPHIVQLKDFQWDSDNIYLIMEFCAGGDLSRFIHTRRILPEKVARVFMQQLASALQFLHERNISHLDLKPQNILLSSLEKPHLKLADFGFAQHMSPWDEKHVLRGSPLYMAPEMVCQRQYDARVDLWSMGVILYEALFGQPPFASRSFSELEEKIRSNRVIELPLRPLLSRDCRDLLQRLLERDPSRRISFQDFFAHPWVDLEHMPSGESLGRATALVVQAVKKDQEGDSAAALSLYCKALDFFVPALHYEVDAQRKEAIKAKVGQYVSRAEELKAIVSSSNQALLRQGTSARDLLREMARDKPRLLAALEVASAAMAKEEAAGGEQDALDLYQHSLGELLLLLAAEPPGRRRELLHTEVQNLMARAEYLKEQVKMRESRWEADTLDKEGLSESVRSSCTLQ

`C[C@@H](c1cccc(C#N)c1)n1cc(Cl)cc(C(N)=O)c1=N` gave a remaining binding of 75% (cell-free assay, competition with immobilised ligand; 1 µM).
`CC(C)(O)[C@H]1CC[C@H](Nc2ccc3ncc(-c4cccc(C(F)(F)F)c4)n3n2)CC1` has a remaining activity of 86.2% (enzyme activity, inhibitor; 1 µM).
With `Nc1cnc(N2CCc3cc(S(=O)(=O)Nc4c(F)cc(Cl)cc4F)cc(N4CCCC4=O)c32)nc1` the remaining binding was 100% (cell-free assay, competition with immobilised ligand; 1 µM).
The remaining signal of `CS(=O)(=O)CCNCc1ccc(-c2ccc3ncnc(Nc4ccc(OCc5cccc(F)c5)c(Cl)c4)c3c2)o1` is reported as 106% (cell-free assay; 0.5 µM).
`Cc1ccc(C(=O)Nc2ccc(CN3CCN(C)CC3)c(C(F)(F)F)c2)cc1C#Cc1cnc2cccnn12` gave a remaining activity of 61% (enzyme activity, inhibitor; 23.5 nM).
`COc1cc(Cl)c(C(=O)N[C@@H](CN[C@H]2CC[C@@H](N)CC2)Cc2ccc(C#N)cc2)cc1-c1ccc(CN[C@H](C)c2ccc(C)cc2)o1` has a remaining activity of 98% (enzyme activity, inhibitor; 1 µM).
`COc1cc2c(Nc3ccc(Br)cc3F)ncnc2cc1OCC1CCN(C)CC1` has a remaining signal of 105% (cell-free assay; 0.5 µM).
`Cc1cnc(NC2CCOCC2)nc1-n1cnc(C(=O)NC(CN)c2cc(F)cc(Cl)c2)c1` (centres unmarked) has a remaining activity of 91% (enzyme activity, inhibitor, radiometric; 1 µM).
The remaining signal of `COc1cc2c(N3CCN(C(=O)Nc4ccc(OC(C)C)cc4)CC3)ncnc2cc1OCCCN1CCCCC1` is reported as 101% (cell-free assay; 0.5 µM).
For `CCc1ccccc1C(=O)Nc1n[nH]c2c(C)c(F)c(C3C(C#N)=C(C)N(C)C(C)=C3C#N)cc12`, the remaining binding was 82% (cell-free assay, competition with immobilised ligand; 1 µM).
`O=C(Nc1cnn(-c2csc(C(=O)NC3COC3)c2)c1)Nc1c(F)cccc1Cl` has a remaining activity of 76.6% (enzyme activity, inhibitor; 5 µM).
For `COc1cc(-c2cn(C3CCc4ccccc4N(CC(F)(F)F)C3=O)nn2)ccc1-n1ccc(C)n1` (centres unmarked), the remaining binding was 61% (cell-free assay, competition with immobilised ligand; 1 µM).
`Clc1ccc(Nc2nnc(Cc3ccncc3)c3ccccc23)cc1` has a remaining signal of 101% (cell-free assay; 0.5 µM).
`Cc1ccc(C(=O)NCc2ccsc2)cc1C#Cc1cn(C(C)C)c2ncnc(N)c12` has an activity vs control of 84% (enzyme activity, inhibitor; 1 µM).
